Assay outcomes from PubChem BioAssay.
Rows were chosen to be rich in hits. Some 3.3% of all compounds tested hit in one or more screens of this group.
PMI act hi M6P: PMI (human) activation, high substrate. actives 0.34% (n = 190,000). coupled PMI enzyme assay, resazurin fluorescence, 20 min; active compounds read high; 1 = untreated enzyme, 0 = substrate-free blank. P34949. activation factor at 20 µM;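 active means activation factor of 2 or more at 20 µM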
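test system = human PMI in coupled enzyme assay | medium = HEPES-buffered pH 7.4 with magnesium and detergent | also added = 1.0 mM mannose-6-phosphate substrate with 0.22 mM NADP+ | compound = 20 µM single dose | times = 20 min incubation at room temperature | measured by = resorufin fluorescence (Ex 544/Em 590 nm) from resazurin via diaphorase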
ROMK primary: modulators of human ROMK potassium channel; actives 2% (n = 130,000); Tet-inducible ROMK, thallium flux fluorescence; actives lie on both sides; B-score at 10 µM; P48048;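 active means signal ratio slope over the read window, or its plate-corrected B-score, at least 3 SD from the plate mean, either direction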;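 further: B-score of the F/F0 ratio slope over 7 to 12 s after thallium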
Cl transport mod: modulators of human KCC2 chloride dependent transport; B-score of Tl+ flux slope (higher = more flux/activation; lower = inhibition) at 10 µM; Q9H2X9; actives 2.2% (n = 190,000); KCC2 cells, thallium flux FluoZin-2 fluorescence;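 active means thallium flux slope and its plate-corrected score both differing from the plate sample mean at a set confidence after two filtering rounds, in either direction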;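 further: slope of fluorescence scaled to starting intensity during 10 to 20 s after thallium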
Target sequence (Q9H2X9 whole entry, looked up): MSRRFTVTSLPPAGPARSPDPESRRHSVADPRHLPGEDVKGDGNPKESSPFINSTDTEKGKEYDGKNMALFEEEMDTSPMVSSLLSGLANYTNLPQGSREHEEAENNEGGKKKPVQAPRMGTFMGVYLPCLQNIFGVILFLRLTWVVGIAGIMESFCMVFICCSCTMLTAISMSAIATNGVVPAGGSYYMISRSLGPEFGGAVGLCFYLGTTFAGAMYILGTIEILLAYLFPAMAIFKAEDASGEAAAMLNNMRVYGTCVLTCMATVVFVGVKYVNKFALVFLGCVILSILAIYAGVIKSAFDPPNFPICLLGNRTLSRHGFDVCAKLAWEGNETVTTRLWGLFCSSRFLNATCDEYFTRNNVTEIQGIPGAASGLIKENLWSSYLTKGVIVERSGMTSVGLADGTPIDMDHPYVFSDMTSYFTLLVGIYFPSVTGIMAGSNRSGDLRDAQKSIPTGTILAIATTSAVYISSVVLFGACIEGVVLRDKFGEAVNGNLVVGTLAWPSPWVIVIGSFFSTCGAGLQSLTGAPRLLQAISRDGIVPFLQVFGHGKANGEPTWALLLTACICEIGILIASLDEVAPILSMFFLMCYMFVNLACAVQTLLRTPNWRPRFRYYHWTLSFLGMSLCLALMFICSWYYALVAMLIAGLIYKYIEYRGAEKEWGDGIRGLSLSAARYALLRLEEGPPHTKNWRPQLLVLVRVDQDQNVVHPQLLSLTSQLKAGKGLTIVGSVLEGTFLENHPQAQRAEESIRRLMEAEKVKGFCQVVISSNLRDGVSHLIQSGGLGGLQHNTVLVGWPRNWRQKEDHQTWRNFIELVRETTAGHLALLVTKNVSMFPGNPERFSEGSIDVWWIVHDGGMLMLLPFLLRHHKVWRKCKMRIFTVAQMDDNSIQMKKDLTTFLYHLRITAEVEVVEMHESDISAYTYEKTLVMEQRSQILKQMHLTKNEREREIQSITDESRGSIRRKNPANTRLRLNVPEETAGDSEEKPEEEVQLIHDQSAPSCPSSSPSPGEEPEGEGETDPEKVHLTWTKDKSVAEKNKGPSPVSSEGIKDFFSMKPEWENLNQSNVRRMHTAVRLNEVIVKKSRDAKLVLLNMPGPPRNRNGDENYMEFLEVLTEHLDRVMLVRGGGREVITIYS
PMI act: increases human mannose-6-phosphate isomerase activity; purified human PMI, coupled resazurin fluorescence, 20 min; active compounds read high; 1 = vehicle control, 0 substrate-free wells; P34949; activation factor at 20 µM; actives 0.005% (n = 190,000);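 active means activation factor of 2 or more at 20 µM, relative to plate controls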
ABCG2 inh: human ABCG2 inhibition, ABCB1 as counter-screen; IgMXP3 cells, JC-1 efflux, flow cytometry; inhibition, % at 6.6 µM; actives 0.1% (n = 190,000); AID 1325;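 active means inhibition above 80%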;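 further: 0% = DMSO and 100% = nicardipine control wells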
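Read-out basis: Efflux inhibition in percent versus controls | Test system: ABCG2 IgMXP3 and barcoded ABCB1 CCRF-Adr cell mix | Quantity: 3 million cells/mL in well | Schedule: 10 min at 25 °C | Control set: Nicardipine as high control, DMSO as low control | Reagent: JC-1 as fluorescent efflux pump substrate | Signal: Flow cytometry of retained JC-1 fluorescence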
ABCB1 block: inhibitors of human ABCB1 transporter, ABCG2 counter-screen; actives 0.067% (n = 190,000); P08183; CCRF-Adr cells, JC-1 efflux, flow cytometry; inhibition, % at 6.6 µM; in the data active means inhibition above about 40%;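 further: 0% = vehicle and 100% = reference inhibitor; higher value means more JC-1 retained so stronger ABCB1 efflux block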
ROMK hit retest: human ROMK channel modulation, retest confirmation | shares compounds with ROMK primary | ROMK thallium flux, fluorescence ratio; active compounds read low | normalized thallium flux (F/F0 slope) at 10 µM | actives 54% (n = 3,000) | AID 1917;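 active means Flux at 10 µM at least 3 SD below or above vehicle control mean in one or both replicates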
The depositor's hits bear a star; i = inactive; ? = inconclusive; / = no result shown.

SMILES | PMI act hi M6P | ROMK primary | Cl transport mod | PMI act | ABCG2 inh | ABCB1 block | ROMK hit retest
CCn1cc(C(=O)OCC(=O)N(C)Cc2ccccc2)c(=O)c2ccc(C)nc21 | 1.1 | 2.9* | 0.3 | 1.1 | 18 | 2 | 0.078
S=c1[nH]c2cc(-c3ccccc3)ccc2o1 | / | / | / | / | / | / | 0.11*
COc1ccc(C2N(C(=O)N3CCOCC3)CCN2S(=O)(=O)c2ccc(C)cc2)cc1 (configuration not stated) | 1 | 1.9* | / | 0.9 | 45 | 2 | 0.083
Cc1cc(C)n(-c2nc(Nc3ccccc3C(F)(F)F)nc(-n3nc(C)cc3C)n2)n1 | 0.6 | / | -0.36 | 0.7 | 16 | 9 | ?
Cc1cc(-c2cc(C(=O)NCc3ccccc3)on2)nc(NC2CCCC2)n1 | / | / | -1.1 | / | / | / | /
COc1ccc(C(=O)NCc2nnc(SCC(=O)Nc3nc4ccc(C)cc4s3)o2)cc1OC | 1 | 0.38 | 0.53 | 0.9 | 2 | 0 | /
Cc1cc(C)cc(NC(=O)N2CCN(C/C=C/c3ccccc3)CC2)c1 | 1.1 | -4.2* | -0.0093 | 1.1 | 7 | 2 | 0.067*
Cc1cccc(C(=O)N2CCC(=O)N(C(COCc3ccccc3)Cc3ccccc3)CC2)c1 (configuration not stated) | 0.9 | -1.6 | -0.39 | 0.9 | 0 | 2 | /
O=C(Oc1ccc(Nc2ncnc3ccccc23)cc1)c1cccnc1 | 1.1 | -2.9* | -2.2 | 1.1 | 1 | 0 | 0.065*
Cc1ccc(SCC(=O)OCn2nnc3ccccc3c2=O)cc1C | 0.9 | 0.31 | 0.19 | 1 | 2 | 0 | /
c1ccc(-n2nnnc2NC2CCCCC2)cc1 | 1 | / | / | 1 | 1 | 0 | /
CCOc1ncccc1C(=O)N1CCN(c2cccc(C)c2C)CC1 | 1 | 7.3* | -0.63 | 1 | 11 | 2 | 0.082
S=C(NCCc1ccccc1)N1CCN(C2CCCCC2)CC1 | 1 | -2.7* | -0.039 | 1 | 3 | 1 | 0.063*
O=C(O)C(Cc1ccccc1)N1C(=O)/C(=C/c2ccccc2)SC1=S (configuration not stated) | 0.9 | -0.84 | -2.1 | 0.9 | 0 | 0 | /
CCN1/C(=C/c2ccc3cc(C)cc(C)c3[n+]2CC)Sc2cc(C)ccc21 | 1.1 | -5.2* | -0.66 | 0.8 | 22 | 3 | 0.045*
O=C(NC1CCCCCCC1)C1c2ccccc2C(=O)N1Cc1ccco1 (configuration not stated) | 0.9 | / | 0.13 | 1 | 3 | 1 | ?
COCCN(C(=S)Nc1cccc(C)c1)C(C)c1cccnc1 (configuration not stated) | 1 | 0.72 | / | 0.9 | 16 | 1 | /
S=C(NCc1ccco1)Nc1cc(-c2ccccc2)[nH]n1 | 1.1 | -2.3 | -1.9 | 0.6 | 9 | -1 | /
Nc1c(C(=O)N/N=C/c2ccc(OCc3ccccc3)cc2)cnn1-c1ccccc1 | / | -13* | 2.3 | / | / | / | 0.075
Cc1ccc(CCN2C(=O)CCC2(C)C(=O)NC2CCCC2)cc1 (configuration not stated) | 0.8 | 1 | 0.45 | 1 | -2 | -1 | 0.072
CCOc1ccc2oc(-c3ccccc3)c(C(=O)N3CCN(C)CC3)c2c1 | 1 | / | -0.89 | 1 | 5 | 1 | ?
COc1ccccc1-c1ccc(/C=C2\C=CC(=O)O2)o1 | / | / | i | / | / | / | 0.044*
O=C(/C=C/c1ccc(Br)cc1)N1CCN(c2cccc(C(F)(F)F)c2)CC1 | 0.8 | / | 0.25 | 0.8 | 3 | 0 | 0.077
CCCCCn1c(C(Cc2ccccc2)NC(C)=O)nc2ccccc21 (configuration not stated) | 0.9 | / | -0.36 | 0.9 | 2 | 1 | /
OCCCNc1nc(-c2ccccc2)nc2c1oc1ccccc12 | / | / | -0.68 | / | / | / | /
SMILES | PMI act hi M6P | ROMK primary | Cl transport mod | PMI act | ABCG2 inh | ABCB1 block | ROMK hit retest
O=C(NC1CCCCC1)C(c1ccccn1)N(C(=O)c1csnn1)C1CCCCC1 (configuration not stated) | 1.1 | 0.93 | 0.24 | 1.1 | 0 | 1 | /
COc1cccc(/C=N/n2c(C)nc3ccccc32)c1OC | 0.9 | -2.7 | -0.034 | 0.9 | 16 | 1 | 0.074
COc1cc(CNCCc2ccc(S(N)(=O)=O)cc2)ccc1OCc1ccc(Cl)cc1 | 1.1 | -2.6* | 0.31 | 1 | -2 | -6 | 0.058*
COc1cc(C)c(C)cc1S(=O)(=O)N1CCN(Cc2ccc3c(c2)OCO3)CC1 | 0.8 | / | -0.64 | 0.8 | 5 | 2 | /
O=C(Cn1cnc2c(nnn2-c2ccccc2)c1=O)N1CCCc2ccccc21 | 0.8 | / | -0.57 | 0.9 | 1 | 0 | /
O=C(Cn1nc(-c2ccc3c(c2)OCCO3)ccc1=O)Nc1cccc(NC(=O)c2ccccn2)c1 | 0.9 | -0.12 | 0.26 | 1 | 0 | 0 | /
CCOc1ccc2nc(SC3CC(=O)N(c4ccc(C)cc4)C3=O)sc2c1 (configuration not stated) | 1 | / | / | 1 | 0 | 0 | /
CN(C)c1ccc(/C=C/c2cc[n+](C)cc2)cc1 | 1.1 | -7.3* | -1.7 | 1 | 3 | 2 | 0.044*
Cc1ccc(-c2nn(-c3ccccc3)cc2C2SCC(=O)N2Cc2ccccc2)o1 (configuration not stated) | 0.9 | / | -0.41 | 0.9 | -2 | -1 | 0.078
Cc1ccc(NC(=O)c2ccc(Nc3ccccc3F)nc2)cc1 | 0.9 | 2.7* | -0.39 | 0.9 | 4 | 0 | 0.081
CCCSc1nnc(NC(=O)Nc2ccc(C)cc2)s1 | / | / | 0.96 | / | / | / | /
Cc1cc(C)c(C#N)c(Oc2ccc(F)cc2)n1 | 1 | / | 0.92 | 1 | 6 | 1 | 0.083
Cc1ccc(N2C(=O)[C@@H]3C(c4cccnc4)=NO[C@@H]3C2=O)cc1 | / | / | -0.79 | / | / | / | 0.087
CC(C)C1CC(CCNCc2ccc(N(C)C)cc2)(c2ccccc2)CCO1 (configuration not stated) | 1 | / | 0.76 | 1 | 51 | 18 | 0.048*
CC(C)N(CCn1c(=S)[nH]c2ccccc2c1=O)C(C)C | 1.1 | 3.2* | 1.8 | 1.1 | 3 | 0 | 0.068*
CCOc1cc(S(=O)(=O)N2CCC(C(N)=O)CC2)ccc1F | 1.1 | -0.46 | -0.27 | 1 | -1 | 0 | /
